Hits are enriched below; roughly 3.1% of the tested compounds scored in any of these assays.
KCNK9 block: blocks the human KCNK9 two-pore domain potassium channel. HEK293 KCNK9, FluxOR thallium flux fluorescence; stronger effect = lower value. B-score at 10 µM. 310,000 compounds, 1.2% hits. AID 488922;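 active = ratio B-score over 3 SD below the library mean, with starting fluorescence within 5 SD of its mean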;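 also: negative B-score means less thallium flux so channel inhibition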
KCNQ1 act: potentiates or activates the human KCNQ1 potassium channel. CHO-K1 KCNQ1, thallium flux FluxOR fluorescence; stronger effect = higher value. 310,000 compounds, 0.35% hits. P51787. B-score at 10 µM;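 active = fluorescence ratio B-score, a plate-corrected score, at least three library SD, with initial intensity B-score within 5 SD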
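Assay system: CHO-K1 cells stably expressing KCNQ1. Medium: assay buffer for compound exposure, DMSO matched across wells. Timing: 37 °C overnight plating, 90-min dark dye load, 20-min compound pretreatment. Signal: kinetic FluxOR fluorescence, 10 s baseline plus 110 s post-stimulus.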
KCNK3 block: human KCNK3 channel inhibition, primary screen. O14649. CHO-KCNK3 thallium flux, FluxOR fluorescence; stronger effect = lower value. B-score at 10 µM. 340,000 compounds, 0.84% hits;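 active = B-score under library mean minus 4 SD, starting fluorescence ratio at most library mean plus 5 SD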;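 also: more negative B-score means stronger inhibition of thallium flux through KCNK3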
KCNQ1 block: blocks the human KCNQ1 potassium channel. B-score at 10 µM. 310,000 compounds, 1.3% hits. AID 2642. CHO-K1 KCNQ1, FluxOR thallium flux fluorescence; stronger effect = higher value;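 active = compounds whose thallium flux B-score, printed positive for inhibition, exceeds three library SD while starting fluorescence stays within three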;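 also: channel opened by potassium depolarization with thallium stimulus after 20 min compound exposure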
hERG protect: compounds protecting human hERG from proarrhythmic drug block; Q12809; AID 1511; activation (rescue from dofetilide block), less the hit threshold, % at 10 µM; 310,000 compounds, 0.51% hits; CHO-hERG, FluxOR thallium flux, dofetilide IC70 present;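 active = activation above the mean of controls blocked by dofetilide plus 5 SD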;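 also: thallium influx through hERG after potassium depolarization seen as dye fluorescence rise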
Hits are given with their value; n = inactive; x = not tested or not shown.

SMILES | KCNK9 block | KCNQ1 act | KCNK3 block | KCNQ1 block | hERG protect
O=C(Nc1nc(-c2cccnc2)cs1)c1ccccc1Cl | n | n | n | n | 40.7
O=C(N/N=C/c1cc(Br)ccc1O)c1ccncc1 | n | n | n | n | n
COc1ccc(/C=C/C(=O)OCC(=O)c2c(N)n(C)c(=O)n(C)c2=O)c(OC)c1 | n | n | n | n | n
O=P(CCCCCCCCCP(=O)(c1ccccc1)c1ccccc1)(c1ccccc1)c1ccccc1 | -7.22 | n | n | n | n
OCc1cn(-c2ccc(Cl)cc2)nn1 | n | n | n | n | n
CCN1CCN(CCNC(=O)c2ccc(/C=C3/Sc4ccccc4N(Cc4ccccc4C)C3=O)cc2)CC1 | n | n | n | 14 | n
Cc1cccc(Nc2nc(N)c([N+](=O)[O-])c(NCc3ccco3)n2)c1 | n | n | n | 6 | n
NS(=O)(=O)c1cccc(NC(=O)c2ccc(S(=O)(=O)N3CCCCCC3)cc2)c1 | x | x | n | x | x
O=C1[C@H]2CCC=C[C@H]2[C@H](c2cccc(Br)c2)N1Cc1ccccc1 | x | x | n | x | x
CC1CCC(C(C)C)C(OC(=O)CSc2nccc(=O)[nH]2)C1 (configuration not stated) | n | n | n | n | n
Cc1c2cnccc2c(C)c2c1oc1ccccc12 | x | x | n | x | x
CCCc1nn2c(=O)c(C(c3cccc(Cl)c3)c3c(O)nc4sc(CCC)nn4c3=O)c(O)nc2s1 | n | n | n | n | 6.1
O=[N+]([O-])c1cc([N+](=O)[O-])c2oc(-c3ccccc3)c(Br)c2c1O | n | n | n | 8 | n
Cc1cc(C(=O)N2CCc3c([nH]c4ccccc34)C2c2cccc(Cl)c2)nn1C (configuration not stated) | -7.36 | n | n | n | n
CCCn1c(SCC(=O)NC2CCC(C)CC2)n[nH]c1=O (configuration not stated) | x | x | n | x | x
S=C(Nc1ccc(Nc2ccccc2)cc1)Nc1ccccn1 | -7.08 | n | n | n | n
COc1ccc(N2CCN(c3nc4cc(C)ccc4cc3C=O)CC2)cc1 | n | n | n | n | n
CC(C)c1ccc(C(=O)N(c2ccccn2)C(C)c2ccco2)cc1 (configuration not stated) | n | n | n | n | n
Clc1ccccc1OCCn1cnc2ccccc21 | n | n | n | n | n
O=C(O)C(CCc1ccccc1)N1C(=O)c2ccccc2C1=O (configuration not stated) | x | x | n | x | x
CCOC(=O)C1CCNC(=O)C1=O (configuration not stated) | x | x | n | x | x
CCOc1cc(C2Nc3ccccc3C(=O)N2c2ccccc2)ccc1O (configuration not stated) | n | n | n | n | n
Cc1noc(C)c1CSCC(=O)Nc1nc(-c2ccc(F)c(F)c2)cs1 | n | n | n | n | n
CCc1cc2c(=O)n(Cc3ccco3)c(SCC(=O)N3CCCc4ccccc43)nc2s1 | n | n | n | 6 | n
COc1cc(C(=O)NCCCNc2nc3cc(C)c(C)cc3cc2C#N)cc(OC)c1OC | n | n | n | n | n
SMILES | KCNK9 block | KCNQ1 act | KCNK3 block | KCNQ1 block | hERG protect
O=C(NC(=S)Nc1ccc(Cl)cn1)c1cccs1 | n | 8 | n | n | n
CCOC(=O)c1c(NC(=O)c2ccco2)sc2c1CCCCC2 | n | n | n | n | n
Cc1cc(C)n(-c2nc3sc4c(c3c(=O)[nH]2)CCCC4)n1 | n | 13 | x | n | n
Cc1ccc(C)c(N(C(=O)c2snc(C(N)=O)c2N)C(C(=O)NCC2CCCO2)c2ccc(C)o2)c1 (configuration not stated) | n | n | n | n | n
CCC1CCCCN1C(=S)NC(=O)c1cccs1 (configuration not stated) | n | 8 | n | n | 5.3
CCOc1ccc(OCC)c(NC(=O)CN2CCN(c3cc(C)ccc3C)CC2)c1 | n | n | n | 6 | n
Cc1ccc(C(CCN(Cc2ccccc2)C(=O)c2ccco2)c2ccco2)cc1 (configuration not stated) | n | n | n | n | n
S=c1sc2c(Cl)ncnc2n1-c1ccccc1 | n | 8 | n | n | n
Cc1cc(NS(=O)(=O)c2ccc(NC(=O)Nc3cccc(C(F)(F)F)c3)cc2)no1 | n | n | n | 6 | n
Cc1snnc1C(=O)NC(=S)Nc1ccccc1 | n | 9 | n | n | 11
Cc1nc2sc(C(c3ccccc3)N3CCN(C(=O)c4ccco4)CC3)c(O)n2n1 (configuration not stated) | n | 12 | n | n | n
Cc1ccccc1Nc1nc(-c2sc(NC(=O)c3ccc([N+](=O)[O-])cc3)nc2C)cs1 | n | n | x | 7 | n
COc1ccccc1C(=O)N1[C@@H](C(C)C)COc2cc(Br)ccc2S1(=O)=O | x | x | n | x | x
O=c1ccccn1Cc1c(F)cccc1Cl | n | n | n | n | 5.2
O=C(Cc1cccc2ccccc12)Nc1ccccc1 | n | n | n | n | n
O=C(CCc1ccccc1Cl)Nc1ccc(S(=O)(=O)N2CCOCC2)cc1 | n | n | n | n | 7.0
C=CCN1C(=O)N(c2ccc(F)cc2)C(=O)C1CC(=O)Nc1ccc(Cl)cc1 (configuration not stated) | n | n | n | n | n
Cc1c(C(=O)NCCC2=CCCCC2)oc2ccc(S(=O)(=O)N3CCC4(CC3)OCCO4)cc12 | n | n | -9.1 | n | n
N#CCSc1nnc(COc2cccc3ccccc23)n1-c1cccc(Cl)c1 | n | n | n | n | 40
CCN(CC)c1ccc(NC(=S)NC(=O)c2cccs2)cc1 | n | n | n | n | 6.5
COc1ccc(N(Cc2cc3cccc(C)c3[nH]c2=O)S(=O)(=O)c2ccc(Cl)cc2)cc1 | -7.5 | n | n | n | n
O=C(c1cc(C(=O)NCCc2ccccc2)c(=O)n(CCc2ccccc2)c1)c1cc(Cl)ccc1O | n | n | n | 10 | n
COc1ccc(C2C(Oc3ccccc3)C(=O)N2c2ccc(C)c(C)c2)cc1OC (configuration not stated) | -6.9 | n | n | n | n
CC(C)(C)c1ccc(CN2C3=NCCCN3c3ccccc32)cc1 | n | n | n | 11 | n
CC(C)(C)OC(=O)N1CCCC(C(=O)Nc2cccc(C(=O)N3CCCCC3)c2)C1 (configuration not stated) | x | x | n | x | x
CCOC(=O)CC(=O)CSc1nc2c(c(C)c1C#N)CCC2 | n | n | n | n | n

Screening results (PubChem)
